Source: ChEMBL document CHEMBL1133940, “A novel class of inhibitors for steroid 5alpha-reductase: synthesis and evaluation of umbelliferone derivatives” (Bioorg Med Chem Lett, 2001)
Values joined by “and” are separate entries in the source; they are usually repeats but may differ in a detail not shown here. Equal entries are not always repeated.

molecular target: T1, 3-oxo-5-alpha-steroid 4-dehydrogenase 1 (Homo sapiens, UniProt P18405); assay: Inhibitory activity against 5-alpha-reductase type 1 in cell culture system using LNCaP cells (androgen-sensitive human prostatic cancer cell line); assay type: cell-based
T1 sequence (P18405 whole entry): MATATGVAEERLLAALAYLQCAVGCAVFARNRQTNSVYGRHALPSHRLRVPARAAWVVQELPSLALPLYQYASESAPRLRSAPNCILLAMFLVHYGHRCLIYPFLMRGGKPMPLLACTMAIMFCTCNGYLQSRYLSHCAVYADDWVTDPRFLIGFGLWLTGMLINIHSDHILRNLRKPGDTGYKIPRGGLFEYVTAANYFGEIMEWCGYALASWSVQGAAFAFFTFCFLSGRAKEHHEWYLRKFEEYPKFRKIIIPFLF
Method in brief: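 LNCaP cells (express 5aR-1 only) seeded at 2×10⁵ cells/mL/well, grown 24 h in medium with 5% hormone-free FBS. Then exposed to [³H]-testosterone plus test sample (final 0.5% DMSO) for 18 h. Medium extracted with ethyl acetate, [³H]-T and [³H]-DHT separated by TLC. Conversion = DHT radioactivity/(T+DHT). IC50 ([…]) relative to 0.5% DMSO control.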

IC50	Structure (SMILES)
> 18.5 µM	C=CCc1c(OC)ccc2ccc(=O)oc12
> 81.2 µM	C=CCc1c(OCCO)ccc2ccc(=O)oc12
> 98.9 µM	C=CCOc1ccc2ccc(=O)oc2c1 [7-ALLYLOXYCOUMARIN]
0.819 µM and 0.82 µM	C=CCc1c(OC(C)=O)ccc2ccc(=O)oc12
> 77.4 µM	C=CCc1c(OCC(C)=O)ccc2ccc(=O)oc12
> 14.9 µM	C#CC(C)(C)Oc1ccc2ccc(=O)oc2c1CC=C
1.3 µM	C=CC(C)(C)Oc1ccc2ccc(=O)oc2c1
0.49 µM	C=CCc1c(OC(=O)c2ccccc2)ccc2ccc(=O)oc12
> 13.7 µM	C=CCc1c(OCc2ccccc2)ccc2ccc(=O)oc12
> 99.9 µM	C#CCOc1ccc2ccc(=O)oc2c1
50.3 µM	C=CCc1c(OC(C)(C)C=C)ccc2ccc(=O)oc12
> 123 µM	O=c1ccc2ccc(O)cc2o1 [UMBELLIFERONE]
> 87.6 µM	C#CC(C)(C)Oc1ccc2ccc(=O)oc2c1
0.989 µM and 0.99 µM	C=CCc1c(O)ccc2ccc(=O)oc12
0.622 µM and 0.62 µM	C=CCc1c(OC(=O)Nc2ccccc2)ccc2ccc(=O)oc12
8.41 µM and 8.4 µM	C=CCc1cc2ccc(=O)oc2cc1O

Structure (SMILES)	IC50
CC(C)(C)NC(=O)[C@H]1CC[C@H]2[C@@H]3CC[C@H]4NC(=O)C=C[C@]4(C)[C@H]3CC[C@]12C [FINASTERIDE]	53.1 µM and 53 µM
